OX1R antag-1: blocks the human orexin 1 receptor. O43613. CHO/OX1R cells, Fluo-8 calcium fluorescence, orexin A. inhibition, % at 5 µM. 330,000 tested, 0.43% active. AID 434989;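 active means inhibition above its plate's threshold, mean inhibition of all tested compounds on the plate plus 3 SD, cut at about 37% in these data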;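 further: 0% = orexin A challenge wells and 100% = SB-334867-A antagonist wells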
Target sequence (O43613 whole entry, looked up): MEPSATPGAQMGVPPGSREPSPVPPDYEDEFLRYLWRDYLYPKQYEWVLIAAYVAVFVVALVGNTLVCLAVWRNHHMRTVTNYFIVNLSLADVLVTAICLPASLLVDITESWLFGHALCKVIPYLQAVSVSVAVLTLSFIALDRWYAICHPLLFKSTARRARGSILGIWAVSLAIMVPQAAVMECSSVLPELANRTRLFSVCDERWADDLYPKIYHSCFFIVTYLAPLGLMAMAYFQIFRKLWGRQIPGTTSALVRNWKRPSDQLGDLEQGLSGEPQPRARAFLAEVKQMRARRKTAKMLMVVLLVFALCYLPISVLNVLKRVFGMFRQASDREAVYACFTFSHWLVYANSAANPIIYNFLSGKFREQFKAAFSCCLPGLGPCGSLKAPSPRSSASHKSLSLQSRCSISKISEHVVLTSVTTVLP
TAAR1 agonist: agonists of human TAAR1. activation, % at 3 µM. CHO RD-HGA16 TAAR1, Fluo-8 calcium fluorescence; vehicle wells 0%, saturating PEA agonist 100%. Q96RJ0. 360,000 tested, 0.99% active;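 active means activation above the mean activation of all test compounds in the run plus 3 SD, cut at about 38% in these data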
Target sequence (Q96RJ0 whole entry, looked up): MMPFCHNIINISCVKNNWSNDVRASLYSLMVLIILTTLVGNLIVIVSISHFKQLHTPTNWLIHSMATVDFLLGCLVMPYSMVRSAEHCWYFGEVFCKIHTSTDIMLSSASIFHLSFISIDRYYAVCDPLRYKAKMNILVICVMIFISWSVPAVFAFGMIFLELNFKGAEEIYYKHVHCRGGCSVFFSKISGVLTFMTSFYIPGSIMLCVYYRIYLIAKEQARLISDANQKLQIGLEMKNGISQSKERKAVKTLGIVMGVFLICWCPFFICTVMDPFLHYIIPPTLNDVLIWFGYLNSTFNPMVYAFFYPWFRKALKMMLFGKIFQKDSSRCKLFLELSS
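Signal – calcium-sensitive Fluo-8 signal, excitation 470-495, emission 515-575 nm · System – RD-HGA16 (CHO) cells co-expressing Gα16 and hTAAR1 · Incubation – 17-24 h seeding, 75 min 37 °C dye, 30 min RT · Compound dosing – 3 µM single concentration · Repeats – no replicates (n 1)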
TAAR1 antagonist: human TAAR1 antagonism | Q96RJ0 | CHO RD-HGA16 TAAR1, Fluo-8 calcium fluorescence, antagonist | 360,000 tested, 1.5% active | inhibition, % at 3 µM;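 active means inhibition above a per-plate cutoff, the mean inhibition of test compounds on that plate plus 3 SD, cut at about 49% in these data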;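 further: 0% = DMSO plus EC80 beta-PEA response and 100% = DMSO alone without agonist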
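Assay system: RD-HGA16 CHO cells with stable hTAAR1 and Gα16 / Reagent: EC80 β-phenethylamine stimulus / Doses: 3 µM, single point / Timing: dye loading 75 min at 37 °C, then 30 min room temperature / Measured by: Fluo-8 intracellular calcium dye fluorescence, real-time kinetic reads / Controls: vehicle wells and EC80 agonist wells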
OX1R antag-2: antagonists of human orexin 1 receptor (OX1R). O43613. OX1R-expressing cells, FRET antagonist read-out. inhibition, % at 6.6 µM. 330,000 tested, 1.8% active. AID 485270; in the data active means inhibition mostly above about 38%, no sharp cut-off; inactive means mostly below about 40%;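 further: 0% = agonist challenge alone and 100% = reference antagonist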
CHO parental Ca: counter-screen: ATP calcium response change in parental CHO cells | 330,000 tested, 0.63% active | inhibition, % at 5.6 µM | parental CHO-K1, ATP-induced calcium, Fluo-8 fluorescence;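 active means inhibition above that plate's mean sample inhibition plus 3 SD, cut at about 26% in these data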;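 further: 0% = ATP-challenged DMSO wells and 100% = DMSO wells without ATP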
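Material – parental CHO cells · Reagent – ATP stimulus · Compound – single nominal dose of 5.6 µM per compound · Detection – Fluo-8 fluorescence · Read-out basis – percent inhibition of calcium signal · Controls – ATP-challenged DMSO wells low, unchallenged DMSO wells high · Repeats – no replicates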
OX1R Fluo8 conf: OX1R (human) antagonism, confirmed; CHO/OX1R cells, orexin A calcium Fluo-8 fluorescence; inhibition, % at 5 µM; 1,100 tested, 38% active; shares compounds with OX1R antag-1; in the data active means inhibition above about 29%;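 further: 0% = agonist challenge alone and 100% = reference antagonist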
CHO Ca triplic: signal in parental CHO cells, OX1R antagonist counter-screen | shares compounds with OX1R antag-1 | parental CHO-K1, ATP-induced calcium, Fluo-8 fluorescence | inhibition, % at 5.6 µM | 1,100 tested, 9.3% active;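 active means inhibition above a per-plate limit, the mean inhibition of that plate's test compounds plus 3 SD, cut at about 25% in these data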;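 further: 0% = ATP challenge with DMSO and 100% = DMSO without ATP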
OX1R HTRF confirm: OX1R (human) antagonism, HTRF confirmed. OX1R-expressing cells, HTRF antagonist assay. inhibition, % at 6.6 µM. AID 492964. shares compounds with OX1R antag-2. 1,800 tested, 49% active; in the data active means inhibition above about 55%;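 further: CHO cells expressing OX1R stimulated with orexin A at about EC80; 0% = agonist challenge alone and 100% = reference antagonist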
CHO-K1 HTRF: counter-screen: parental CHO-K1 HTRF response. shares compounds with OX1R antag-2. inhibition, % at 6.6 µM. parental CHO-K1 cells, HTRF counterscreen. 1,800 tested, 48% active; in the data active means inhibition above about 17%;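 further: 0% = agonist challenge with vehicle and 100% = vehicle alone without agonist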
Active calls of the source: *; . = no result given. This is a sample that favours compounds with a hit; in the whole collection about 4% have one here.

SMILES | OX1R antag-1 | TAAR1 agonist | TAAR1 antagonist | OX1R antag-2 | CHO parental Ca | OX1R Fluo8 conf | CHO Ca triplic | OX1R HTRF confirm | CHO-K1 HTRF
CC(C)CN1C(=O)/C(=C(/C#N)C(=O)NC2CCCCC2)c2ccccc21 | -20 | 24 | 11 | 24 | -16 | . | . | . | .
COc1cccc(-c2nc(CS(=O)(=O)CC(=O)Nc3cc(OC)ccc3OC)c(C)o2)c1 | 33 | 7 | -13 | 78* | -17 | 23 | -9 | 85* | 6
Cc1ccc(-c2csc3nnc(SCC(=O)Nc4nsc(-c5ccccc5)n4)n23)cc1 | 68* | 0 | 36 | 82* | -32 | 48* | -21 | 91* | 6
N=C1/C(=C/c2cccn2-c2ccc([N+](=O)[O-])cc2)C(=O)N=C2SC=CN12 | -17 | 8 | 29 | 29 | -21 | . | . | . | .
Nc1nc(SCCO)[nH]c(=O)c1NC(=O)c1ccc(Br)o1 | 3 | 1 | -7 | 8 | -10 | . | . | . | .
Cc1cn([C@H]2C[C@H](O)[C@@H](CCC(=O)NCc3ccco3)O2)c(=O)[nH]c1=O | . | -1 | 2 | . | . | . | . | . | .
COCCNC(=O)C(c1ccc(C)cc1)N(Cc1cccs1)C(=O)CCC(=O)Nc1ccccn1 (stereo not drawn) | 22 | 4 | -21 | 75* | -5 | 25 | -14 | 82* | -1
COc1ccc(NC(=O)c2ccc(NC(=O)COC(=O)c3cnc(C)cn3)cc2)cc1 | 31 | 0 | 4 | 11 | 2 | 4 | 12 | . | .
COc1ccc(CCNC(=O)c2ccc(Cl)c(S(=O)(=O)N3CCCC3)c2)cc1 | 3 | 6 | 25 | 12 | -10 | . | . | . | .
CN(Cc1c(F)cccc1Cl)C(=O)CCc1c[nH]c2ccccc12 | -13 | 1 | 10 | 20 | -6 | . | . | . | .
C=CCSC1=C(C#N)C(c2ccccc2Cl)C(C(=O)c2cccs2)C(O)(C(F)(F)F)N1 (stereo not drawn) | 42* | 7 | 56* | 104* | -21 | 79* | -13 | 89* | 7
COc1ccc2sc(-c3ccc(S(C)(=O)=O)cc3)c(C#CCO)c2c1 | 65* | 15 | 46 | 59* | 10 | 21 | 1 | 60* | 13
Cc1ccccc1NC(=O)C1CCCN1S(=O)(=O)c1ccccc1C(F)(F)F (stereo not drawn) | 66* | 5 | -9 | 81* | -15 | 55* | -8 | 94* | -1
COc1ccc(-c2nc(CS(=O)CC(=O)N3CCN(C)CC3)c(C)o2)cc1 (stereo not drawn) | -16 | 1 | -9 | 2 | 16 | . | . | . | .
COc1ccccc1OCC(=O)c1[nH]c(C)c(C(C)=O)c1C | 33 | 25 | 27 | 82* | 10 | 30* | 26* | 25 | 27*
O=C1NC(c2ccccc2)C(C(=O)c2cccs2)C(O)(C(F)(F)F)N1 (stereo not drawn) | -2 | 2 | 10 | 14 | -6 | . | . | . | .
Cc1nc(N2CCN(C(=O)c3cnccn3)CC2)c2c3c(sc2n1)CC(C(C)(C)C)CC3 (stereo not drawn) | -5 | 0 | 12 | 3 | -6 | . | . | . | .
Cc1cc(C(=O)NCc2cccc(Cl)c2)c2ccccc2n1 | 26 | . | . | 87* | -11 | 31* | -3 | 67* | 1
CS(=O)(=O)c1ccc(SCC(=O)NC2CCS(=O)(=O)C2)c([N+](=O)[O-])c1 (stereo not drawn) | -2 | 1 | -4 | 55 | -7 | . | . | . | .
O=C(COC(=O)c1cc(-c2ccc(Cl)s2)nc2ccccc12)NCc1ccco1 | 31 | 1 | -10 | 56* | -15 | 23 | -1 | 74* | 5
Cc1ccc(-c2nc3ccccc3[nH]2)cc1NC(=O)c1sc2cc(Cl)ccc2c1Cl | 44* | 1 | 2 | 77* | -14 | 47* | -11 | 66* | 11
CCOc1ccc(N(CC(=O)NN=C2CCN(C)CC2)S(=O)(=O)c2ccc(Br)cc2)cc1 | . | 3 | -25 | . | . | . | . | . | .
Nc1c(C(=O)c2ccc(Br)s2)oc2ccccc12 | 27 | 7 | -23 | 77* | -24 | 15 | -2 | 57* | 5
CC(Oc1ccccc1Cl)C(=O)Nc1ccc(S(=O)(=O)Nc2nccs2)cc1 (stereo not drawn) | -6 | -1 | 6 | 20 | -12 | . | . | . | .
CCOCCCNc1ncnc2c1[nH]c1ccccc12 | -3 | 1 | 15 | 34 | 9 | . | . | . | .
SMILES | OX1R antag-1 | TAAR1 agonist | TAAR1 antagonist | OX1R antag-2 | CHO parental Ca | OX1R Fluo8 conf | CHO Ca triplic | OX1R HTRF confirm | CHO-K1 HTRF
CCOc1ncccc1C(=O)NCC1COc2ccccc2O1 (stereo not drawn) | 30 | 2 | -3 | 81* | -24 | 27 | -2 | 69* | 0
CCSC1=C(C#N)C(c2ccccc2Cl)CC(=O)N1 (stereo not drawn) | 2 | 13 | 8 | 30 | -12 | . | . | . | .
NS(=O)(=O)c1ccc(NC(=O)COC(=O)c2ccc([N+](=O)[O-])s2)cc1 | 8 | 2 | 4 | 37 | -1 | . | . | . | .
N#Cc1ccc(-c2nc3cc(Cl)ccc3c(=O)n2O)cc1 | -11 | -1 | -7 | 4 | 2 | . | . | . | .
Cc1cccc(-c2cc3nc(-c4ccccc4)cc(N4CCC5(CC4)OCCO5)n3n2)c1 | 47* | 9 | 19 | 64* | -25 | 25 | -7 | 70* | 5
COC(=O)c1ccccc1NC(=O)CC(=O)Nc1ccccc1C(=O)OC | 40 | 0 | 1 | 79* | -19 | 56* | -7 | 84* | 6
CC(=O)N1CCOc2ccc(S(=O)(=O)N3CCC(C)CC3)cc21 | -4 | 1 | -6 | 19 | -3 | . | . | . | .
CCOC(=O)CN(C(=O)COc1ccc2c(C)cc(=O)oc2c1)c1ccc(OCC)cc1 | -20 | 7 | 16 | 0 | -21 | . | . | . | .
O=C(Nc1ccc(Cl)c(S(=O)(=O)N2CCOCC2)c1)c1ccc2c(c1)OCCO2 | -24 | 9 | 46 | 3 | -9 | . | . | . | .
O=c1[nH]c(Cc2ccc(Cl)cc2)nc2ccccc12 | -14 | 2 | 10 | 7 | -20 | . | . | . | .
Cc1cc(Br)cc2c1NC(=O)C2(c1c(C)n(C)n(-c2ccccc2)c1=O)c1c(C)n(C)n(-c2ccccc2)c1=O | 31 | 7 | -35 | 69* | -8 | 57* | -6 | 72* | 8
C/C(=N\Nc1cccc([N+](=O)[O-])c1)c1ccccc1O | 28 | 0 | 6 | 76* | -10 | 2 | 12 | 47 | 7
CCCCc1ccc(S(=O)(=O)NCCc2ccncc2)cc1 | 26 | 4 | -9 | 76* | 19 | 0 | 6 | 36 | 3
Cc1nc2c(-c3ccccc3)c(C)nn2c(N)c1-c1ccccc1 | 46* | 13 | 19 | 81* | -17 | 27 | 6 | 79* | 12

Screens (PubChem BioAssay)
